ChEMBL document CHEMBL1687941 (J Med Chem, 2011)

Columns and labels:
Aminopeptidase N = molecular target: T1, Aminopeptidase N (Plasmodium falciparum FcB1/Columbia, UniProt O96935); assay: Inhibition of Plasmodium falciparum recombinant M1-aminopeptidase expressed in Escherichia coli after 40 mins uisng fluorogenic substrate L-Leucyl-7-amido-40-methylcoumarin by fluorescence spectrophotometry
T1 sequence (O96935 whole entry): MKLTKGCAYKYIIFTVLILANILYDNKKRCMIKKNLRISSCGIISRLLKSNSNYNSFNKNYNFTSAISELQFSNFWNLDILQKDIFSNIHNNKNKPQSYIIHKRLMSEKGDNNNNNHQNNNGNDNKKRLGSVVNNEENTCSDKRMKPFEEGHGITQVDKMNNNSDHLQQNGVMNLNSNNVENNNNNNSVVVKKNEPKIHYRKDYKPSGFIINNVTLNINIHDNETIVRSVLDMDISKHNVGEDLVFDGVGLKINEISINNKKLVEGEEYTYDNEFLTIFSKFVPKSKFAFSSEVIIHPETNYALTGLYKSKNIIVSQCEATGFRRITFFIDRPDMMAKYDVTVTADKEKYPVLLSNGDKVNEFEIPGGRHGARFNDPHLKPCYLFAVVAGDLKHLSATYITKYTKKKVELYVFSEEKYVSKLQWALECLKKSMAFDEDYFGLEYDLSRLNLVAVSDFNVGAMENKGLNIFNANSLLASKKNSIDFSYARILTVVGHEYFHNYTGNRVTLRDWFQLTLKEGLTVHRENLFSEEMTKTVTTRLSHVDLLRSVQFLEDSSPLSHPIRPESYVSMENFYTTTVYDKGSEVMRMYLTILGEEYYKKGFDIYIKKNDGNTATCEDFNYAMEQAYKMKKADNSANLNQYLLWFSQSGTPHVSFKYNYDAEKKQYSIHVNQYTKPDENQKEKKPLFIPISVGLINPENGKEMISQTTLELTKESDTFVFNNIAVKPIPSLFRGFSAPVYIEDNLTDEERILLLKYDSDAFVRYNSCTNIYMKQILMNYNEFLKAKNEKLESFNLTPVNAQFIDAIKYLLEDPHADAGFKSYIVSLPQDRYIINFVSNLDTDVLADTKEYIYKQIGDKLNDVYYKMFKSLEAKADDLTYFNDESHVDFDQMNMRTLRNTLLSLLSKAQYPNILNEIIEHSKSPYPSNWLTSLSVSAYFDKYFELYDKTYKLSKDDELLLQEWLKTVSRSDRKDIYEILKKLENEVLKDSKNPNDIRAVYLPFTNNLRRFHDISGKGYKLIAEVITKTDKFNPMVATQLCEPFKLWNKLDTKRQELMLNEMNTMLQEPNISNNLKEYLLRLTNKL
Method in brief: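 Recombinant PfA-M1 expressed in E. coli, 0.9 nM, in 50 mM HEPES pH 7.5, 100 mM NaCl, 0.1% Triton X-100. Ki by Dixon plots (1/rate vs [I]) and secondary plots vs 1/[S]. Competitive mode checked with a/v vs i plots.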

Plasmodium falciparum = assay: Antimalarial activity against Plasmodium falciparum 3D7 infected-erythrocytes after 72 hrs by SYBR green fluorescence method; format: functional, organism-based; settings: 3D7, 72 h
Method in brief: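 P. falciparum 3D7 grown in erythrocytes at 4% hematocrit in RPMI 1640 with 20 mM HEPES, 32 mM NaHCO3, 10% Albumax II. Serial dilutions added to phenol red-free culture at 0.5% starting parasitemia, in triplicate, for 72 h at 37 °C. Lysis buffer with saponin, Triton X and SYBR Green I then added for 1 h at room temperature. Fluorescence read as parasite growth, and IC50 derived.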

| Compound | Ki (Aminopeptidase N) | IC50 (Plasmodium falciparum) [µM] | Ki (Aminopeptidase N; read-out: Ki) [µM] |
| --- | --- | --- | --- |
| CC(C)C[C@H](NC(=O)[C@@H](O)[C@H](N)C(c1ccccc1)c1ccccc1)C(=O)O | Not Active | > 50 | – |
| N[C@H](Cc1ccccc1)[C@H](O)C(=O)N[C@@H](CCCCNC(=O)OCc1ccccc1)C(=O)O | – | – | 1.45 |
| CC(C)C[C@H](NC(=O)[C@@H](O)[C@H](N)Cc1ccc(OCc2ccccc2)cc1)C(=O)O | – | 29 | – |
| CC(C)C[C@H](NC(=O)[C@@H](O)[C@H](N)Cc1ccccc1)C(=O)O [UBENIMEX] | – | 3.2 | – |
| CCCC[C@@H](N)[C@H](O)C(=O)N[C@@H](CC(C)C)C(=O)O | – | > 50 | 5.3 |
| CC(C)C[C@H](NC(=O)[C@@H](O)[C@H](N)CC(C)C)C(=O)O | Not Active | > 50 | – |
| CC(C)C[C@H](NC(=O)[C@@H](O)[C@H](N)Cc1ccc(-c2ccccc2)cc1)C(=O)O | Not Active | > 50 | – |
| CCCC[C@H](NC(=O)[C@@H](O)[C@H](N)Cc1ccccc1)C(=O)O | – | – | 0.9 |
| CC(C)C[C@H](NC(=O)[C@@H](O)[C@H](N)Cc1ccc2ccccc2c1)C(=O)O | – | > 50 | 3 |
| COc1ccc(C[C@@H](N)[C@H](O)C(=O)N[C@@H](CC(C)C)C(=O)O)cc1 | – | 6.4 | – |
